Test results from ChEMBL document CHEMBL4028818, “Tricyclic 4,4-dimethyl-3,4-dihydrochromeno[3,4-d]imidazole derivatives as microsomal prostaglandin E2 synthase-1 (mPGES-1) inhibitors: SAR and in vivo efficacy in hyperalgesia pain model” (Bioorg Med Chem Lett, 2017).

Tests used:
[1] = biological target: T1, Prostaglandin E synthase (Homo sapiens) (UniProt O14684); assay: Inhibition of recombinant human mPGES-1 expressed in CHO cells assessed as reduction in PGE2 formation at 10 uM using PGH2 a substrate preincubated for 10 mins followed by substrate addition measured after 1 min relative to control; format: cell-based
T1 sequence (whole entry): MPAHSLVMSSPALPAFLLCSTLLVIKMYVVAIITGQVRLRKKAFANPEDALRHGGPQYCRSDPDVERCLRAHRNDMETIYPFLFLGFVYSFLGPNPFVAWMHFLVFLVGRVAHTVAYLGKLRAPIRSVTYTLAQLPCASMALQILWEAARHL
In short: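 mPGES-1 enzyme inhibition. % inhibition values are means of two experiments in duplicate. IC50 values were derived from graphs of at least two experiments in duplicate.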

[2] = Metabolic stability in Guinea pig liver microsomes assessed as parent compound remaining at 1 uM after 60 mins in presence of NADPH by LC/MS/MS analysis; format: ADME, Cavia porcellus, microsome; details: read-out: Stability
In short: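 Compound at 1.0 µM was incubated with liver microsomes (1.0 mg/mL protein) at 37 °C for 60 min. Samples were analysed by LC/MS/MS as % parent remaining. Run in triplicate.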

Cytochrome P450 1A2 [3] = biological target: T2, Cytochrome P450 1A2 (Homo sapiens, UniProt P05177); assay: (§1) Inhibition of CYP1A2 in human liver microsomes at 10 uM measured after 20 mins in presence of NADPH by LC/MS/MS analysis relative to control; format: ADME; details: microsomes, 20 min, 10 µM
T2 sequence (P05177 whole entry): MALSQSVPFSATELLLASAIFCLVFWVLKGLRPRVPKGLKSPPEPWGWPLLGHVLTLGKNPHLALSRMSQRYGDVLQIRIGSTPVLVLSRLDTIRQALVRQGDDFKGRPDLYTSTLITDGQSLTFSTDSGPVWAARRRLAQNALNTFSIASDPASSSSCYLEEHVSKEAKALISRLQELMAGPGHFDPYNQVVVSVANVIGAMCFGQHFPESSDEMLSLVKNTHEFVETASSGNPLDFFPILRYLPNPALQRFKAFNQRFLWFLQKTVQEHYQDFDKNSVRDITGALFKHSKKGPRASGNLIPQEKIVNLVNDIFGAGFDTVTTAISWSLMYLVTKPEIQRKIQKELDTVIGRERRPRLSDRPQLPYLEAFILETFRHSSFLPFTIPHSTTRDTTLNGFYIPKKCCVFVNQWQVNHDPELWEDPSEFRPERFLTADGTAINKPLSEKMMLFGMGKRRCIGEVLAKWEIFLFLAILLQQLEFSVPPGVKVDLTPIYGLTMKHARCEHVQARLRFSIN
In short: (§2)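 CYP isoforms 1A2, 2D6, 3A4, 2C9 and 2C19 were tested at 1 and 10 µM. Results are % inhibition compared with a no-inhibitor control, run in triplicate.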

Cytochrome P450 2D6 = Cytochrome P450 2D6 (Homo sapiens, UniProt P10635); assay: (§3) Inhibition of CYP2D6 in human liver microsomes at 10 uM measured after 20 mins in presence of NADPH by LC/MS/MS analysis relative to control; format: ADME; details: microsomes, 20 min, 10 µM; in short: as §2
CYP3A4 = CYP3A4 (Homo sapiens, UniProt P08684); assay: Inhibition of CYP3A4 in human liver microsomes at 10 uM measured after 20 mins in presence of NADPH by LC/MS/MS analysis relative to control; format: ADME; in short: as §2
[4] = Protein binding in human plasma at 10 uM after 5 to 10 mins by LC-MS/SM analsysis; format: ADME, cell-free; details: read-out: PPB
In short: (§4)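 Plasma protein binding was measured by equilibrium dialysis at 10 µM compound.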

[5] = Protein binding in Guinea pig plasma at 10 uM after 5 to 10 mins by LC-MS/SM analysis; format: ADME, cell-free, Cavia porcellus; details: read-out: PPB; in short: as §4
[6] = Apparent volume of distribution in Sprague-Dawley rat at 5 mg/kg, iv administered as single bolus dose; format: ADME, organism-based; details: in vivo, read-out: Vz
In short: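 Male Sprague-Dawley rats were dosed i.v. in a vehicle of 20% NMP + 20% ethanol + 60% PEG 200. T1/2, CL and Vz were derived. Values are mean ± SD, n = 3.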

[7] = Cmax in Sprague-Dawley rat at 10 mg/kg, po; format: ADME, organism-based; set-up: dose 10 mg/kg, route oral; details: in vivo
In short: (§5)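 Male Sprague-Dawley rats were dosed orally as a 0.5% methylcellulose suspension. Cmax, AUC0-24, Tmax, T1/2 and %F were determined. Values are mean ± SD, n = 3.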

[8] = Half life in Sprague-Dawley rat at 10 mg/kg, po; format: ADME, organism-based; details: in vivo; in short: as §5
COX2 [9] = biological target: T3, COX2 (Homo sapiens, UniProt P35354); assay: Inhibition of recombinant human N-terminal His-tagged COX2 expressed in baculovirus infected Sf21 insect cells assessed as decrease in PGE2 release at 1 uM using arachidonic acid as substrate preincubated for 15 mins followed by arachidonic acid addition measured after 5 mins relative to control; details: probe arachidonic acid
T3 sequence (P35354 whole entry): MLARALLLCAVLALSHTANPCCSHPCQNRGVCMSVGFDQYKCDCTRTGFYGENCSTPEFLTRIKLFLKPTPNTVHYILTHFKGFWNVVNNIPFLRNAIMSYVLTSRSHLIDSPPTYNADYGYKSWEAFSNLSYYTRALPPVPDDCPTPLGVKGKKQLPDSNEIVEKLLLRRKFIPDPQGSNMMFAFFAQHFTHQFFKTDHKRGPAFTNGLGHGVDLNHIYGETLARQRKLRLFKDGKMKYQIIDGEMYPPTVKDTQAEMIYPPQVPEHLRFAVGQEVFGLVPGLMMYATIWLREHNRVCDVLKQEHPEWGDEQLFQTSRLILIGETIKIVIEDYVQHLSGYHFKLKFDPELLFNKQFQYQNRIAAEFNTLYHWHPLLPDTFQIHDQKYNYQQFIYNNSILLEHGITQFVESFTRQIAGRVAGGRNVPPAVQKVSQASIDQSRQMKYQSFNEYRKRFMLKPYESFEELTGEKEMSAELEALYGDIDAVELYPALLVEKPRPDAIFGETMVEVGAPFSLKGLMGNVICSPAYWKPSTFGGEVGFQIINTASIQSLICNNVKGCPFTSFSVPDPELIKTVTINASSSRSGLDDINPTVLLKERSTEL

COX2 [10] = biological target: T3, COX2; assay: Inhibition of recombinant human N-terminal His-tagged COX2 expressed in baculovirus infected Sf21 insect cells assessed as decrease in PGE2 release at 10 uM using arachidonic acid as substrate preincubated for 15 mins followed by arachidonic acid addition measured after 5 mins relative to control; details: probe arachidonic acid
Cytochrome P450 1A2 [11] = biological target: T2, Cytochrome P450 1A2; assay: Inhibition of CYP1A2 in human liver microsomes at 1 uM measured after 20 mins in presence of NADPH by LC/MS/MS analysis; format: ADME; in short: as §2
CYP1A2 = biological target: T4, CYP1A2 (Homo sapiens, UniProt P05177); assay: as §1; format: ADME; details: liver microsomes; in short: as §2
T4 sequence (P05177 whole entry): T2 sequence (P05177 whole entry)

CYP2D6 = CYP2D6 (Homo sapiens, UniProt P10635); assay: as §3; format: ADME; details: liver microsomes; in short: as §2
Cavia porcellus = assay: Analgesic activity in Dunkin Hartley guinea pig hyperalgesia pain model assessed as inhibition of LPS-induced thermal hyperalgesia at 100 mg/kg, po qd administered 4 hrs prior to LPS stimulation measured after 4.5 hrs by plantar test relative to control; format: functional
In short: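 LPS was injected into the guinea pig plantar to induce thermal hyperalgesia, and compound was given orally. Response is expressed as % hyperalgesia, with a saline-injected naive group as 0% and the vehicle-treated LPS group as 100%. Values are mean ± SEM, n = 8 per dose group.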

Chain of CYP3A4 (P08684 whole entry): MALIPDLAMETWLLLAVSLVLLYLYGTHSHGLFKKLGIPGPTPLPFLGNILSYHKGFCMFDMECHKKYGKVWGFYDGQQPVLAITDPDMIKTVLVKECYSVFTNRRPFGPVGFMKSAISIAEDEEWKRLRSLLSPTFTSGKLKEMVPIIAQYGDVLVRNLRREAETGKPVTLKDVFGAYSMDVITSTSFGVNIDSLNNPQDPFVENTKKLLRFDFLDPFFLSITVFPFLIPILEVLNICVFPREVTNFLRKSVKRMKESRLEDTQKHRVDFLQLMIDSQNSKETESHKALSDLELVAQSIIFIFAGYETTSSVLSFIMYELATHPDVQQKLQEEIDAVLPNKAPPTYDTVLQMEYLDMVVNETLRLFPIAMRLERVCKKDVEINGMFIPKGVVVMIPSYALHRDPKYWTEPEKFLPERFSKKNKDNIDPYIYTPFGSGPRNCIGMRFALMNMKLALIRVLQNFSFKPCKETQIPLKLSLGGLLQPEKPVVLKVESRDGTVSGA
Chain of Cytochrome P450 2D6 (P10635 whole entry): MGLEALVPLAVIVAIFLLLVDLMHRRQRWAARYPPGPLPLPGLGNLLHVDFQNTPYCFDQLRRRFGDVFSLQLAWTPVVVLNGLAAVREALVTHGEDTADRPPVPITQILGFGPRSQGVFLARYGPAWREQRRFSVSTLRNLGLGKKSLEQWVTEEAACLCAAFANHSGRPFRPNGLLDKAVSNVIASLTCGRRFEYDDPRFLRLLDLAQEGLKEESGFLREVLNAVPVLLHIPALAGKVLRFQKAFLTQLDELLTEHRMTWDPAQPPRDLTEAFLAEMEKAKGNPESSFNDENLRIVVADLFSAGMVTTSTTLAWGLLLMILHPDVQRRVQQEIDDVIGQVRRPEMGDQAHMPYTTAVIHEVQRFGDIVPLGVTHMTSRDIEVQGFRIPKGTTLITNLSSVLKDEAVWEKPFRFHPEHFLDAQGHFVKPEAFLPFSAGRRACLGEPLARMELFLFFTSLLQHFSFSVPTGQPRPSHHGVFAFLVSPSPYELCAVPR
Chain of CYP2D6 (P10635 whole entry): as above

SMILES	inhibition [1]	remaining at 1 h, 1 µM [2]	inhibition (INH) (Cytochrome P450 1A2 [3])	inhibition (INH) (Cytochrome P450 2D6)	inhibition at 20 min, 10 µM (CYP3A4)	fraction unbound at 10 µM [4]	fraction unbound at 10 µM [5]	Vd [6]	Cmax [7]	half-life [8]	inhibition at 5 min, 1 µM (COX2 [9])	inhibition at 5 min, 10 µM (COX2 [10])	inhibition (INH) (Cytochrome P450 1A2 [11])	inhibition at 20 min, 10 µM (CYP1A2)	inhibition at 20 min, 10 µM (CYP2D6)	inhibition in vivo at 100 mg/kg (Cavia porcellus)
CC1(C)Oc2cc(-c3cccc(OC(F)(F)F)c3)ccc2-c2[nH]c(-c3c(F)cccc3Cl)nc21	91.8%	80%	Not Active	Not Active	8.4%	< 0.005	< 0.005	3.11 L/kg	826 ng/mL	11.2 h	2.37%	24.2%	Not Active			
CC1(C)Oc2cc(C#Cc3cc(Cl)ccc3F)ccc2-c2[nH]c(-c3c(F)cccc3Cl)nc21		73%			31%	< 0.045	< 0.005	5.3 L/kg	1180 ng/mL	6.77 h			Not Active	33.9%	26.6%	26%
